The pIC50 is −log10 of the IC50, conventionally taken in molar units.

pIC50: −log10 of the molar value.

The assay can be described thus: Binding affinity to Bovicola ovis recombinant ecdysone receptor ligand binding domain after 3 hrs by fluorescence polarization assay. In short, it runs like this:
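B. ovis EcR_DEF/USP_DEF LBD heterodimer, co-expressed from baculovirus and purified by IMAC (2.51 mg/mL final). Competes with 36 nM fluorescein–inokosterone A conjugate in 50 mM sodium phosphate, 100 mM NaCl, pH 7.4 with 0.5 mg/mL BSA and 3% v/v DMSO. Compound range 3 nM–3 mM final. Incubated overnight at 4 °C, then 3 h at room temperature before polarisation (mP) read. Triplicate; IC50 from mean.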
On to `C=C1C(CCCC)=C(C#N)C(=O)N1c1c(C)cccc1[N+](=O)[O-]`, for which the pIC50 was 4.15.

Turning to `C=C1C(C)=C(C#N)C(=O)N1c1cc(Cl)c(Cl)cc1Cl`, the pIC50 is 5.15.

`C=C1C(C)=C(C#N)C(=O)N1c1c(C)cc(Cl)cc1Cl`: the pIC50 is 4.26.

With `C=C1C(C)=C(C#N)C(=O)N1c1c(C)cc(Cl)cc1C`, the pIC50 was 4.32.

Take `C=C1C(C)=C(C#N)C(=O)N1c1c(C)cc(C)cc1C`: the pIC50 is 4.17.

Regarding `C=C1C(CC)=C(C#N)C(=O)N1c1cccc(Cl)c1Cl`, the pIC50 was 4.76.

For the molecule `C=C1C(CC)=C(C#N)C(=O)N1c1cccc(Cl)c1C`, the pIC50 was 4.82.

For `C=C1C(CC)=C(C#N)C(=O)N1c1c(C)cccc1CC`, the pIC50 is 4.10.

For `C=C1C(CC)=C(C#N)C(=O)N1c1c(Cl)cc(Cl)cc1Cl`, the pIC50 is 3.80.

As for `C=C1C(CC(C)C)=C(C#N)C(=O)N1c1ccccc1C`, the pIC50 was 4.96.

`C=C1C(C)=C(C#N)C(=O)N1C1CCCC1`: the pIC50 is 4.07.

For the molecule `C=C1C(C)=C(C#N)C(=O)N1C1CCCCC1`, the negative-log IC50 (pIC50) was 4.30.

As for `C=C1C(CCC)=C(C#N)C(=O)N1C1CCCCC1`, the pIC50 was 4.56.

For the molecule `C=C1C(C)=C(C#N)C(=O)N1C1CCCC(C)C1C` (stereo unspecified), the pIC50 was 3.60.

For the molecule `C=C1C(C)=C(C#N)C(=O)N1C1CC2CCC1C2` (stereo unspecified), the pIC50 is 4.32.

On to `C=C1C(C)=C(C#N)C(=O)N1C1CCCc2ccccc21` (stereo unspecified), for which the pIC50 was 4.59.

Turning to `C=C1C(C)=C(C#N)C(=O)N1Cc1ccccc1Cl`, the pIC50 is 4.43.

`C=C1C(C)=C(C#N)C(=O)N1c1ccccc1Cl`: the pIC50 was 4.26.

Turning to `C=C1C(C)=C(C#N)C(=O)N1c1ccccc1Br`, the pIC50 is 4.43.

With `C=C1C(C)=C(C#N)C(=O)N1c1ccccc1C`, the pIC50 is 4.10.

In the case of `C=C1C(C)=C(C#N)C(=O)N1c1ccccc1C(C)C`, the pIC50 was 4.65.

On to `C=C1C(C)=C(C#N)C(=O)N1c1ccccc1C(C)(C)C`, for which the pIC50 is 4.76.

On to `C=C1C(C)=C(C#N)C(=O)N1c1ccccc1OC`, for which the pIC50 is 4.96.

In the case of `C=C1C(C)=C(C#N)C(=O)N1c1ccccc1OCC`, the pIC50 is 3.46.

On to `C=C1C(C)=C(C#N)C(=O)N1c1cccc(Cl)c1`, for which the pIC50 is 4.72.

In the case of `C=C1C(C)=C(C#N)C(=O)N1c1cccc(SC)c1`, the negative logarithm of the IC50 (pIC50) is 4.60.

Consider `C=C1C(C)=C(C#N)C(=O)N1c1cccc(C(F)(F)F)c1`, for which the pIC50 was 4.66.

Consider `C=C1C(C)=C(C#N)C(=O)N1c1ccc(N(C)C)cc1`, for which the pIC50 was 3.82.

As for `C=C1C(C)=C(C#N)C(=O)N1c1ccc(NC(C)=O)cc1`, the negative-log IC50 (pIC50) is 3.24.

Regarding `C=C1C(C)=C(C#N)C(=O)N1c1cccc(Cl)c1Cl`, the pIC50 was 4.65.

With `C=C1C(C)=C(C#N)C(=O)N1c1ccc(F)cc1F`, the pIC50 is 4.05.

For the molecule `C=C1C(C)=C(C#N)C(=O)N1c1ccc(OC)cc1OC`, the pIC50 is 3.82.

As for `C=C1C(C)=C(C#N)C(=O)N1c1cc(Cl)ccc1Cl`, the pIC50 was 4.90.

Take `C=C1C(C)=C(C#N)C(=O)N1c1cc(Cl)ccc1O`: the pIC50 is 4.03.

As to `C=C1C(C)=C(C#N)C(=O)N1c1cc(Cl)ccc1OC`, the pIC50 is 3.19.

On to `C=C1C(C)=C(C#N)C(=O)N1c1c(C)cccc1[N+](=O)[O-]`, for which the pIC50 is 3.80.

Regarding `C=C1C(C)=C(C#N)C(=O)N1c1ccc(F)c([N+](=O)[O-])c1`, the pIC50 was 4.70.

Turning to `C=C1C(C)=C(C#N)C(=O)N1c1ccc2c(c1)OCO2`, the pIC50 was 4.17.

Turning to `C=C1C(C)=C(C#N)C(=O)N1c1ccc(Cl)c(Cl)c1Cl`, the pIC50 was 4.82.

Consider `C=C1C(CCCC)=C(C#N)C(=O)N1c1c(C)cc(Cl)cc1C(C)C`, for which the pIC50 was 4.76.

Consider `C=C1C(CCCC)=C(C#N)C(=O)N1c1c(C)cc(C)cc1C`, for which the pIC50 was 4.96.

For the molecule `C=C1C(CCCC)=C(C#N)C(=O)N1c1cc(OC)c(OC)c(OC)c1`, the negative logarithm of the IC50 (pIC50) was 4.68.

With `C=C1C(CC(C)C)=C(C#N)C(=O)N1c1cc(Cl)ccc1Cl`, the pIC50 was 5.17.

On to `C=C1C(CC(C)C)=C(C#N)C(=O)N1c1c(Cl)c(Cl)cc(Cl)c1Cl`, for which the pIC50 was 4.35.

As to `CN(C(=O)C1CCCCC1)N1C(=O)C(C#N)=C2CCCC=C21`, the pIC50 was 4.06.

Consider `C=C1C(C)=C(C#N)C(=O)N1c1ccccc1-c1ccccc1`, for which the pIC50 was 4.60.

`C=C1C(C)=C(C#N)C(=O)N1c1ccccc1OC(F)(F)F`: the pIC50 is 4.35.

With `C=C1C(c2ccccc2)=C(C#N)C(=O)N1c1cc(Cl)ccc1Cl`, the pIC50 is 5.07.

For the molecule `C=C1C(c2ccccc2)=C(C#N)C(=O)N1c1cc(C)ccc1F`, the pIC50 is 4.90.

For the molecule `C=C1C(C)=C(C#N)C(=O)N1c1ccccc1Oc1ccccc1`, the pIC50 is 4.60.

With `C=C1C(C)=C(C#N)C(=O)N1c1ccccc1Cc1ccccc1`, the pIC50 is 4.65.

Consider `C=C1C(C)=C(C#N)C(=O)N1c1cccc(Oc2ccccc2)c1`, for which the pIC50 is 4.74.

`C=C1C(CCCCCCCC)=C(C#N)C(=O)N1c1c(C)cc(C)cc1C`: the pIC50 is 4.66.

As for `CCC/C=C1\C(C)=C(C#N)C(=O)N1c1c(C(C)(C)C)ccc(Cl)c1C`, the pIC50 was 2.64.

For `COc1cc(OC)cc(N2C(=O)C(C#N)=C(C)/C2=C/C(C)C)c1`, the pIC50 was 4.19.

On to `C=C1C(C)=C(C#N)C(=O)N1c1ccc(-c2ccccc2)cc1`, for which the pIC50 is 4.46.

On to `C=C1C(C)=C(C#N)C(=O)N1c1ccc(N(C)C(C)=O)cc1`, for which the pIC50 is 3.40.

`C=C1C(C)=C(C#N)C(=O)N1c1ccc(Cl)c2ccccc12`: the pIC50 was 4.82.

In the case of `C=C1C(CC)=C(C#N)C(=O)N1NC(=O)c1ccc(Cl)cc1`, the pIC50 is 4.14.

Turning to `C=C1C(C)=C(C#N)C(=O)N1c1cc(C(F)(F)F)ccc1C(F)(F)F`, the pIC50 was 5.35.

As for `C=C1C(C)=C(C#N)C(=O)N1c1cc([N+](=O)[O-])ccc1OC`, the pIC50 is 4.26.

With `C=C1C(C)=C(C#N)C(=O)N1c1cc(Cl)ccc1OC(=O)CC`, the pIC50 was 4.26.

With `C=C1C(C)=C(C#N)C(=O)N1c1c(C)cccc1C(C)(C)C`, the pIC50 was 3.80.

With `C=C1C(C)=C(C#N)C(=O)N1c1c(CC)cccc1C(C)(C)C`, the pIC50 is 3.82.

Regarding `C=C1C(C)=C(C#N)C(=O)N1c1c(C)cc(Cl)cc1C(C)C`, the pIC50 was 4.70.

With `C=C1C(C)=C(C#N)C(=O)N1c1c(C)cc(C)cc1C(F)(C(F)(F)F)C(F)(F)F`, the pIC50 is 3.80.

As for `C=C1C(CC)=C(C#N)C(=O)N1c1ccccc1C(C)(C)C`, the pIC50 was 4.40.

As to `C=C1C(CC)=C(C#N)C(=O)N1c1ccccc1OC(F)(F)F`, the pIC50 was 4.59.

Regarding `C=C1C(CC)=C(C#N)C(=O)N1c1c(C)cccc1C(C)C`, the pIC50 was 4.35.

Take `C=C1C(CCC)=C(C#N)C(=O)N1c1c(C)cccc1CC`: the negative logarithm of the IC50 (pIC50) was 4.32.

Consider `C=C1C(CCC)=C(C#N)C(=O)N1c1c(C)cccc1C(C)C`, for which the pIC50 was 4.98.

For `C=C1C(C(C)C)=C(C#N)C(=O)N1c1c(C)cc(Cl)cc1C`, the pIC50 was 4.96.

For the molecule `C=C1C(C(C)C)=C(C#N)C(=O)N1c1c(C)cc(C)cc1C`, the pIC50 is 4.26.

With `C=C1C(CCCC)=C(C#N)C(=O)N1c1ccccc1OC(F)(F)F`, the pIC50 was 4.82.

For `C=C1C(CCCC)=C(C#N)C(=O)N1c1c(C)cccc1C`, the pIC50 was 4.46.

Take `C=C1C(CCCC)=C(C#N)C(=O)N1c1c(C)cccc1C(C)C`: the pIC50 is 4.69.

The values above are taken from ChEMBL document CHEMBL1250461, “Synthesis, binding and bioactivity of gamma-methylene gamma-lactam ecdysone receptor ligands: advantages of QSAR models for flexible receptors” (Bioorg Med Chem, 2010).
